Measurements: ChEMBL document CHEMBL1124068, “5-Methyl-2-pyrrolidone analogues of oxotremorine as selective muscarinic agonists” (J Med Chem, 1988)
The source made the active and inactive calls.

What was measured:
Cavia porcellus [1] = species: Cavia porcellus; test: Equilibrium dissociation constant receptor complex, measured in guinea pig ileum; format: functional
Cavia porcellus [2] = species: Cavia porcellus; test: Maximum contractile response relative to that elicited by carbachol was measured in guinea pig ileum; format: functional
How it was run: (§1)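 Isolated guinea pig ileum in Tyrode solution (pH 7.4) with 0.3 mM hexamethonium, 37 °C; isotonic contractions at 1 g tension. Cumulative agonist concentration-response curves, concentration raised stepwise by factor 2.15; maxima expressed relative to carbachol.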

Cavia porcellus [3] = species: Cavia porcellus; test: Maximum contractile response relative to that elicited by carbachol was measured in guinea pig urinary bladder; format: functional
How it was run: (§2)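 Guinea pig bladder strips in Krebs-Henseleit solution (pH 7.4) with 0.3 mM hexamethonium, 37 °C; isotonic recording at 1 g tension; cumulative agonist additions increased by factor 3.16; responses referenced to carbachol.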

Cavia porcellus [4] = species: Cavia porcellus; test: Efficacy relative to that of carbachol; format: functional
Cavia porcellus [5] = species: Cavia porcellus; test: Concentration that elicits 50% of its own maximum contractile response in guinea pig ileum; format: functional; how it was run: as §1
Cavia porcellus [6] = species: Cavia porcellus; test: Efficacy relative to that of carbachol (guinea pig urinary bladder); format: functional
Cavia porcellus [7] = species: Cavia porcellus; test: Equilibrium dissociation constant receptor complex, measured in guinea pig urinary bladder; format: functional
Cavia porcellus [8] = species: Cavia porcellus; test: Concentration that elicits 50% of its own maximum contractile response in guinea pig urinary bladder; format: functional; how it was run: as §2
[9] = Acute toxicity administered intraperitoneally to mice; format: organism-based; conditions: mouse, in vivo, ip
Mus musculus [10] = test: Tremorolytic activity administered intraperitoneally to mice; c = no significant blockade was observed; format: functional, organism-based
How it was run: (§3)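 Antagonists given ip to groups of six or more male Swiss-Webster mice (24-32 g), six untreated controls; 20 min later iv oxotremorine ED50 for grade 2 intermittent spontaneous tremor found by up-and-down method. Dose doubling oxotremorine ED50 derived by linear regression; values are means ± standard errors.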

Mus musculus [11] = test: Tremorolytic activity administered intraperitoneally to mice; format: functional; conditions: ip; how it was run: as §3
Mus musculus [12] = test: Central muscarinic activity administered intraperitoneally to mice, expressed as hypothermia; format: functional; conditions: ip
How it was run: (§4)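 Rectal temperature (probe ~25 mm) in male Swiss-Webster mice (24-32 g) after ip dosing at 20.5 ± 1.0 °C; six mice per dose, five to six doses, readings every 20 min for 3 h. Maximal fall from pretreatment used; ED50 from logistic fit.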

Mus musculus [13] = test: Central muscarinic activity administered intraperitoneally to mice, expressed as analgesia; format: functional; conditions: ip
How it was run: (§5)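 Male Swiss-Webster mice (24-32 g), ip, 20.5 ± 1.0 °C; tail-flick test, 15 s cut-off, groups of ten at three to four dose levels. Reaction time above control mean plus 3 SD counted as increased; ED50 by probit analysis.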

Mus musculus [14] = test: Muscarinic activity administered intraperitoneally to mice, expressed as salivation; format: functional; conditions: ip
How it was run: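 Male Swiss-Webster mice (24-32 g) dosed ip at 20.5 ± 1.0 °C; salivation judged by pressing mouth onto absorbent tissue; threshold dose estimated by up-and-down method.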

Mus musculus [15] = test: Central muscarinic activity administered intraperitoneally to mice, expressed as hypothermia; d = no effect was observed; format: functional, organism-based; how it was run: as §4
Mus musculus [16] = test: Central muscarinic activity administered intraperitoneally to mice, expressed as analgesia; d = no effect was observed; format: functional, organism-based; how it was run: as §5

| Structure (SMILES) | Kd (Cavia porcellus [1]) [nM] | Emax (Cavia porcellus [2]) | Emax (Cavia porcellus [3]) | Relative efficacy (Cavia porcellus [4]) | EC50 (Cavia porcellus [5]) [nM] | Relative efficacy (Cavia porcellus [6]) | Kd (Cavia porcellus [7]) [nM] | EC50 (Cavia porcellus [8]) [nM] | LD50 [9] [µmol/kg] | ED50 (Mus musculus [10]) | ED50 (Mus musculus [11]) [µmol/kg] | ED50 (Mus musculus [12]) [µmol/kg] | ED50 (Mus musculus [13]) [µmol/kg] | ED50 (Mus musculus [14]) [µmol/kg] | ED50 (Mus musculus [15]) | ED50 (Mus musculus [16]) |
| --- | --- | --- | --- | --- | --- | --- | --- | --- | --- | --- | --- | --- | --- | --- | --- | --- |
| C[N+](C)(C)CCOC(N)=O.[Cl-] [CARBACHOL] | 14100 | 100 | 100 | 1 | 110 | 1 | 17000 | 900 |  |  |  |  |  |  |  |  |
| CC[N+](C)(C)CC#CCN1C(=O)CCC1C.[I-] (centres undefined) | 4900 | 28.7 | 0 | 0.0036 | 3200 |  | 3500 |  | 176 | No significant blockade |  |  |  |  |  |  |
| CCN(CC)CC#CCN1C(=O)CCC1C (centres undefined) | 1100 | 0 | 0 |  |  |  | 2100 |  | 720 |  | 5.1 |  |  |  |  |  |
| CN1[C@@H]2CC[C@H]1C[C@@H](OC(=O)C(CO)c1ccccc1)C2 (some centres undefined) [ATROPINE] |  |  |  |  |  |  |  |  |  |  | 0.57 |  |  |  |  |  |
| CCN(C)CC#CCN1C(=O)CCC1C (centres undefined) | 1800 | 0 | 0 |  |  |  | 2500 |  | 636 |  | 6.7 |  |  |  |  |  |
| O=C1CCCN1CC#CCN1CCCC1 [OXOTREMORINE] |  |  |  |  |  |  |  |  |  |  |  | 0.22 | 0.05 | 0.29 |  |  |
| CC1CCC(=O)N1CC#CCN(C)C (centres undefined) | 4300 | 102 | 58.1 | 0.04 | 910 | 0.064 | 11800 | 15000 | 402 |  | 22.8 | 13.1 | 1.5 | 4 |  |  |
| CC1CCC(=O)N1CC#CCN1CCCC1 (centres undefined) |  |  |  |  |  |  |  |  | 107 |  | 0.36 |  |  |  |  |  |
| CC1CCC(=O)N1CC#CCN1CCC1 (centres undefined) | 520 | 90 | 21.4 | 0.02 | 230 | 0.022 | 580 | 4600 | 192 |  | 4.6 | 4.9 | 0.71 | 1.3 |  |  |
| CC1CCC(=O)N1CC#CC[N+](C)(C)C.[I-] (centres undefined) | 1700 | 100 | 71.4 | 0.057 | 180 | 0.062 | 2800 | 2000 | 33.6 | inactive |  |  |  | 12 | inactive | inactive |
| CC(=O)N(C)C(C)C#CCN1CCCC1 (centres undefined) | 240 | 82.6 | <5 | 0.012 | 190 |  | 140 |  | 665 |  | 0.63 | 0.75 | 0.37 | 0.65 |  |  |
